Results on two molecules are retold here after ChEMBL document CHEMBL4041524, “Synthesis and Characterization of a Novel γ-Aminobutyric Acid Type A (GABAA) Receptor Ligand That Combines Outstanding Metabolic Stability, Pharmacokinetics, and Anxiolytic Efficacy” (J Med Chem, 2016).

Structures are written as SMILES. Active and inactive are the calls of the source. The calls are words filed in the database; no cut-off is given here.

Series [1] concerns the target T1, GABA-A receptor; alpha-3/beta-3/gamma-2 (Homo sapiens, UniProt P18507+P28472+P34903).
T1 sequence (P18507 whole entry): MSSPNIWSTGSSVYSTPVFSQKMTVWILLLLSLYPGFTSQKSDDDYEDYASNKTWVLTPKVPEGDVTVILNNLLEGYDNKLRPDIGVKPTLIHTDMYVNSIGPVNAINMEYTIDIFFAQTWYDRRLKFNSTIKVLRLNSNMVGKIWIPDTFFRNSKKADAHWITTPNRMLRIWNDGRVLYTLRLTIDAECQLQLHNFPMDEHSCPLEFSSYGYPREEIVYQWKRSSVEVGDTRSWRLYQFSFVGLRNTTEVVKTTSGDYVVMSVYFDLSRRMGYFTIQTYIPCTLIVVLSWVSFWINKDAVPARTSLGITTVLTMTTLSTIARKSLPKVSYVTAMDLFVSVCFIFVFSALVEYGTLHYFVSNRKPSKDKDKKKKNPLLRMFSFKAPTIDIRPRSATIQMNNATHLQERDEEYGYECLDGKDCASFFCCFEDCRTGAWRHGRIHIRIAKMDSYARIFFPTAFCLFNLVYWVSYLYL
T1 sequence (P28472 whole entry): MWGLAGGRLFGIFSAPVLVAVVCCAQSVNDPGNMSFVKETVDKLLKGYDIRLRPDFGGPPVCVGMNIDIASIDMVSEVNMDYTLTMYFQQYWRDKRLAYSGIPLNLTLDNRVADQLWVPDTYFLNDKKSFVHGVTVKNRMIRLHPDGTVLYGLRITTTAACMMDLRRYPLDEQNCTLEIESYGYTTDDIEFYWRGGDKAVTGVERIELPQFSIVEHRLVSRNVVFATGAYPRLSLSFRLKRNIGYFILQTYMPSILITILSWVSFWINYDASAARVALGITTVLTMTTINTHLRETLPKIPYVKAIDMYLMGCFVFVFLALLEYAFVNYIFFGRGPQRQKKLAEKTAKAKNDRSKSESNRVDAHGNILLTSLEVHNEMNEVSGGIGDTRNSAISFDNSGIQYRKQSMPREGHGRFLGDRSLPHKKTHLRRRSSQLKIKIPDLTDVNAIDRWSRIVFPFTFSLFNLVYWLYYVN
T1 sequence (P34903 whole entry): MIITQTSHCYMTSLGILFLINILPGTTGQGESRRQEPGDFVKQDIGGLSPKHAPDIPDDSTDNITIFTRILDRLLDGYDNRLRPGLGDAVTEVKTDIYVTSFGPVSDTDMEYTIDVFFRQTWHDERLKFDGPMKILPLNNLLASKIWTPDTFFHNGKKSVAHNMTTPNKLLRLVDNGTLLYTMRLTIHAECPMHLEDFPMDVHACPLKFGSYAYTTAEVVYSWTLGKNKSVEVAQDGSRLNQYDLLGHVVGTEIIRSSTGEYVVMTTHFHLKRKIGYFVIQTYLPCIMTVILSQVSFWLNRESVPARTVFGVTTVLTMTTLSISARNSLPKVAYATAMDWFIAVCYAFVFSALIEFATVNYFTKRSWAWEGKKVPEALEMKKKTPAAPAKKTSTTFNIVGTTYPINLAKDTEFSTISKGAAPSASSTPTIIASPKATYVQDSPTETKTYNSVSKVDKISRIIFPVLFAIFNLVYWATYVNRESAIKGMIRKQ
Put plainly: Binding affinity to human GABAA alpha3beta3gamma2 receptor expressed in HEK293 cells assessed as GABA-induced membrane potential change preincubated for 3 mins followed by addition of GABA measured after 3 mins by FLIPR assay. The class given is cell-based. In short, it runs like this: (§1)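 Stably transfected HEK293T cells expressing α1β3γ2 (n = 2) or α3β3γ2 (n = 1) GABAARs. Membrane potential was read as fluorescence changes on a FLIPR Tetra, and EC50 was derived.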

A short description of series [2]: Cytotoxicity against HEK293T cells assessed as viable cells measured after 18 hrs by CellTiter-Glo assay. The class given is cell-based, HEK-293T. Conditions: human, read-out: LD50. In short, it runs like this: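 HEK293T cells were exposed to compound for 18 h (n = 4). Viable cells were quantified with CellTiter-Glo, and LD50 was derived.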
A short description of series [3]: Drug uptake in Sprague-Dawley rat brain at 10 mg/kg, po measured after 60 mins by LC-MS/MS analysis. The series is classed as ADME, organism-based. Conditions: read-out: Drug uptake. In short, it runs like this: (§2)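 Sprague-Dawley rats (n = 3 per time point) were given 10 mg/kg p.o. Total plasma concentrations were taken at 15, 30, 60 and 120 min. Brain levels of the dosed ligand and of the carboxylic acid metabolite were taken at 60 or 120 min.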

The subject of series [4] is Mus musculus. Put plainly: Anxiolytic-like activity in Swiss Webster mouse marble burying model of anxiety assessed as suppression of marble burying activity at 10 mg/kg, ip administered 30 mins prior to test relative to vehicle-control. The series is classed as functional, organism-based. In short, it runs like this: (§3)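 Male NIH Swiss Webster mice (n = 10) received vehicle or compound at 10 or 30 mg/kg i.p. 30 min before marble burying testing. Sedation-like behaviour was noted by observation. Analysis was ANOVA with Dunnett's test vs vehicle.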

Series [5] deals with T2, GABA-A receptor; alpha-1/beta-3/gamma-2 (Homo sapiens, UniProt P14867+P18507+P28472).
T2 sequence (P14867 whole entry): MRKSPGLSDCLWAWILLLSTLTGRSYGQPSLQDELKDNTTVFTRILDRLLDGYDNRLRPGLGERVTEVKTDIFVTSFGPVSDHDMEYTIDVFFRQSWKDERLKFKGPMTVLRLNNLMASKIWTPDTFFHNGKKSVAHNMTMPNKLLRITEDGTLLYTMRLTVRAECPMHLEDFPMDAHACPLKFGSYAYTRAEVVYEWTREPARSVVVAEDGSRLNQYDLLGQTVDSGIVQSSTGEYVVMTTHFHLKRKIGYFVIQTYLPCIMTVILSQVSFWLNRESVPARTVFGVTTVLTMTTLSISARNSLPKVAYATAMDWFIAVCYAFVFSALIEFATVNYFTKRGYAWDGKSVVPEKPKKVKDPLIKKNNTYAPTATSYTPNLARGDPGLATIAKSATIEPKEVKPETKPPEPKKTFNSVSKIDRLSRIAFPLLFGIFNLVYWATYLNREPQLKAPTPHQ
T2 sequence (P18507 whole entry): T1 sequence (P18507 whole entry)
T2 sequence (P28472 whole entry): T1 sequence (P28472 whole entry)
As to the kind of experiment: Binding affinity to human GABAA alpha1beta3gamma2 receptor expressed in HEK293 cells assessed as GABA-induced membrane potential change preincubated for 3 mins followed by addition of GABA measured after 3 mins by FLIPR assay. The series is classed as cell-based. In short, it runs like this:
as §1

Series [6] deals with Liver. Put plainly: Metabolic stability in mouse liver microsomes assessed as compound remaining at 4 uM measured after 30 mins in presence of NADPH by LC-MS/MS analysis. The series is classed as ADME, microsome. Conditions: 0.5 h. In short, it runs like this:
(§4)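 Human, mouse or rat liver microsomes were incubated with compound at 4 μM final for 30 min at 37 °C (n = 1). Percent of parent remaining was quantified by LC-MS/MS.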
A general note: Microsomes from liver hold many membrane-bound enzymes, among them those of drug oxidation.

For series [7], the system named is Mus musculus. As to the kind of experiment: Toxicity in Swiss mouse assessed as change in motor coordination by measuring number of falls from the rotating rod at 10 mg/kg, ip administered 30 mins prior to testing measured for 2 mins by rotarod test relative to control. The series is classed as organism-based. Conditions: in vivo. In short, it runs like this:
(§5)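 The same mice used for marble burying were placed on a rotarod at 4 r.p.m. for 2 min. No fall was scored success, one fall partial, and two falls failure.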
(In the rotarod test animals must keep their balance on a rotating rod.)

The test system of series [8] is Mus musculus. Put plainly: Anxiolytic-like activity in Swiss Webster mouse marble burying model of anxiety assessed as suppression of marble burying activity at 30 mg/kg, ip administered 30 mins prior to test relative to vehicle-control. The class given is functional, organism-based. In short, it runs like this: as §3
The nature of series [9]: Total plasma concentration in Sprague-Dawley rat at 10 mg/kg, po measured after 60 mins by LC-MS/MS analysis. The series is classed as ADME, organism-based. In short, it runs like this:
as §2

Series [10] deals with Liver. Put plainly: Metabolic stability in human liver microsomes assessed as compound remaining at 4 uM measured after 30 mins in presence of NADPH by LC-MS/MS analysis. The series is classed as ADME, microsome. Conditions: 0.5 h. In short, it runs like this:
as §4

Series [11] deals with Liver. Put plainly: Metabolic stability in rat liver microsomes assessed as compound remaining at 4 uM measured after 30 mins in presence of NADPH by LC-MS/MS analysis. The series is classed as ADME, microsome. Conditions: 0.5 h. In short, it runs like this:
as §4

Series [12] deals with Mus musculus. As to the kind of experiment: Toxicity in Swiss Webster mouse assessed as sedation-like behavior at 30 mg/kg, ip measured after 30 mins. The class given is organism-based. Conditions: in vivo, 0.5 h. In short, it runs like this:
as §3

Series [13] concerns Mus musculus. As to the kind of experiment: Toxicity in Swiss mouse assessed as change in motor coordination by measuring number of falls from the rotating rod at 30 mg/kg, ip administered 30 mins prior to testing measured for 2 mins by rotarod test relative to control. The series is classed as organism-based. Conditions: in vivo. In short, it runs like this:
as §5

Another series has as its system Rattus norvegicus. As to the kind of experiment: Toxicity in water-deprived Sprague-Dawley rat assessed as effect on water drinking time during nonpunished period at 20 mg/kg, po by Vogel conflict test. The class given is organism-based. Conditions: in vivo. In short, it runs like this:
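Water-deprived male Sprague-Dawley rats (n = 6–8) drank during unpunished and punished periods, with licking suppressed by mild shock in punished periods. Compounds were given 30 min before testing. Analysis was ANOVA with Dunnett's test.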

One may read the EC50 as the concentration giving half of the maximal effect. With `C#Cc1ccc2c(c1)C(c1ccccn1)=NCc1c(-c3nc(CC)no3)ncn1-2`, the concentration for a half-maximal effect (EC50) was 3.02 µM in series [1] and above 20 µM in series [5]. The CC50 at 18 h in series [2] was above 100 µM. The figures for the concentration at 1 h in [3] and in series [9] were 3090 nM and 1720 nM, respectively. In addition, the result in the series on Mus musculus [4] and with Mus musculus [8] was Active. For the same molecule, the Stability with Liver [6] came to 92%; in the series on Liver [10], 91%; in the series on Liver [11], 97%. Further, the Activity entry with Mus musculus [7], in the series with Mus musculus [12] and with Mus musculus [13] was “Toxic” throughout.

Turning to `CNC1=Nc2ccc(Cl)cc2C(c2ccccc2)=[N+]([O-])C1` [CHLORDIAZEPOXIDE], in the series on Rattus norvegicus, the Activity result is reported as “Non-Toxic”.
